Assays:
[1] = tested on: PDGFR-β promoter R1 mutant NHE luciferase construct; assay: Luciferase reporter assay, R1 NHE construct; assay type: cell-based, human; settings: HEK 293, 100 μM, 24 h
[2] = tested on: NO-NHE luciferase construct; assay: Luciferase reporter assay, NO-NHE construct; assay type: cell-based, human; settings: HEK 293, 100 μM, 24 h
PDGFR-β transcript = assay: qRT-PCR of PDGFR-β transcript in SK-N-SH; assay type: cell-based; settings: 24 h, relative to DMSO control
[3] = tested on: PDGFR-β promoter WT-NHE luciferase construct; assay: Luciferase reporter assay, WT-NHE construct; assay type: cell-based, human; settings: 24 h
[4] = tested on: PDGFR-β NHE WT 41-mer (FL Pu41); assay type: binding, human; settings: CD spectral and thermal melt analysis
Outline: (§1)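 Oligo at 5 μM final in 50 mM Tris-HCl with 50 mM K+, pH 7.4. Heated to 95 °C for 5 min, slowly cooled, then incubated 30 min with molar equivalents of compound or DMSO. CD 230–330 nm at room temperature, triplicate scans averaged and baseline-corrected. Melt at 262 nm from 20 to 95 °C at 1 °C/min. Tm by nonlinear regression, ±1 °C.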

[5] = tested on: R1 mutant PDGFR-β i-motif; assay: CD spectral and thermal-melt analysis with R1 mutant i-motif; assay type: binding, human
Outline: (§2)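 Oligo at 5 μM final in 10 mM sodium cacodylate, pH 6.5. Heated to 95 °C for 5 min, slowly cooled to room temperature, then given molar equivalents of compound or DMSO for 30 min. CD spectra 230–350 nm at room temperature, triplicate scans averaged and baseline-corrected. Melts followed at 286 nm, 20–95 °C at 1 °C/min. Tm by nonlinear regression.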

SK-N-SH = assay: MTS cytotoxicity assay in SK-N-SH; assay type: cell-based; settings: read-out: IC50 concentration in SK-N-SH
WT PDGFR-β i-motif = assay: CD spectral and thermal-melt analysis with WT i-motif; assay type: binding, human; settings: increasing concentrations of compound
Outline: as §2

[6] = tested on: PDGFR-β Py41 R1 mutant i-motif FRET probe; assay: i-motif FRET assay, R1 mutant probe; assay type: binding, human
[7] = tested on: PDGFR-β Py41 WT i-motif FRET probe; assay: i-motif FRET assay, WT probe; assay type: binding, human; settings: probe 20 nM, compound 200 nM, 30 min
HEK293 = assay: MTS cytotoxicity assay in HEK293; assay type: cell-based, human; settings: read-out: IC50 in HEK 293
[8] = tested on: BCL2 i-motif / BCL2 transcription; settings: cited from earlier work
[9] = tested on: PDGFR-β 3′-end G-quadruplex; assay: CD spectral and thermal-melt analysis with constituent PDGFR-β G-quadruplexes; assay type: binding, human
Outline: as §1

[10] = tested on: PDGFR-β NHE G-quadruplexes; settings: cited from earlier work

CN1CCc2ccccc2C1Cc1ccccc1NC(=O)c1sc2ccccc2c1Cl (stereo not shown) [NSC309874]
downregulation of luciferase activity, R1 NHE construct [1]: ~50% | effect on luciferase activity, NO-NHE construct [2]: does not inhibit transcription | reduction of PDGFR-β expression (PDGFR-β transcript; 0.5 IC50 (50 μM)): approximately 25% | reduction of PDGFR-β expression (PDGFR-β transcript; IC50 (100 μM)): ~50% | downregulation of luciferase activity, WT-NHE construct ([3]; HEK 293, 100 μM): approximately 45% | interaction with PDGFR-β G-quadruplex-forming sequence [4]: negligible interaction | effect on Tm of R1 mutant i-motif ([5]; CD thermal melt): small increase in Tm | effect on CD of R1 mutant i-motif ([5]; increasing concentrations of compound): little change in the CD | IC50 (SK-N-SH): 100 µM | shift in λMAX of CD spectrum of WT i-motif (WT PDGFR-β i-motif): from 286 to 279 | increase in FRET of the R1 mutant ([6]; FRET (pH 6.6) high-throughput screening): more than 2 fold | increase in FRET signal, R1 mutant probe ([6]; probe 20 nM, compound 200 nM, 30 min): 218% | increase in FRET signal, WT probe [7]: 170% | IC50 (HEK293): > 100 µM

COc1ccc2c(c1)CN([C@@H](C)[C@H]1CC[C@H]3[C@@H]4CC[C@H]5C[C@@H](O)CC[C@]5(C)[C@H]4CC[C@]13C)CO2 [IMC76]
effect on BCL2 transcription [8]: decreasing BCL2 transcription

CC(C)CCC[C@@H](C)[C@H]1CC[C@H]2[C@@H]3CC[C@H]4C[C@H](NC(=O)C[N+]5(C)CCCCC5)CC[C@]4(C)[C@H]3CC[C@]12C.[I-] [IMC48]
effect on BCL2 transcription [8]: increased BCL2 transcription

Cc1c2ccncc2c(C)c2c1[nH]c1ccc(OCCN(C)C)cc12 [NSC338258]
selectivity of luciferase inhibition WT-NHE versus NO-NHE ([3]; IC50 and 50% IC50 concentrations): moderate degree of selectivity | increase in thermal stability of 3′-end G-quadruplex ([9]; 1 mol equiv of compound): 4 °C | increase in thermal stability of 3′-end G-quadruplex ([9]; 2 mol equiv of compound): 9 °C | binding to PDGFR-β NHE compared with MYC promoter G-quadruplex [10]: binds almost as well to the PDGFR-β NHE as to the MYC promoter G-quadruplex

Cc1oc2nc1-c1nc(co1)-c1nc(co1)-c1nc(co1)-c1nc(co1)-c1nc(co1)C1=NC(CS1)c1nc-2c(C)o1 (stereo not shown) [telomestatin]
G-quadruplex binding selectivity in PDGFR-β NHE [10]: appeared to bind selectively to the 3′-end G-quadruplex | effect on PDGFR-β [10]: produced a decrease in PDGFR-β

Source: publication PMC5977998 (Journal of the American Chemical Society, 2017)
